Assay [1] has as its target Adenylate cyclase type 1 (Homo sapiens) (UniProt Q08828). The assay is described as follows: Activation of human platelet adenylate cyclase at the concentration of 10 uMol. The format is functional. The method, boiled down:
(§1)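 Adenylate cyclase in membranes prepared from human platelet-rich plasma, compound tested as Na salt. Activity is given as percent (mean ± SE) of measurable enzyme activity without drug, n = 8, with significance tested against the respective control. The method follows ref 17.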

Assay [2] has the same target. The assay is described as follows: Activation of human platelet adenylate cyclase at the concentration of 1 uMol. It counts as functional. The procedure, abridged: as §1
The species entered for the next assay is Bos taurus. The assay is described as follows: Effective concentration of compound for relaxation of bovine coronary artery. The format is functional.
Assay [3] relates to Canis familiaris. The assay is described as follows: Percent change in blood pressure produced by the compound on dogs by intravenous infusion rate of 50 ng/kg/min. The format is functional, Canis lupus familiaris. The procedure, abridged: (§2)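 The compound was infused into a femoral vein at increasing concentrations, each dose level for 3 min. Mean peripheral blood pressure was taken in the femoral artery and heart rate by cardiotachometer. Total and coronary vascular resistance were calculated as blood pressure divided by the corresponding flow. Values are maximum changes as percent of resting values.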

Assay [4] concerns Canis familiaris. The assay is described as follows: Percent change in cardiac out put produced by the compound on dogs by intravenous infusion rate of 50 ng/kg/min. The format is functional, Canis lupus familiaris, Heart. The procedure, abridged:
as §2

Assay [5] concerns Canis familiaris. The assay is described as follows: Percent change in total peripheral resistance produced by the compound on dogs by intravenous infusion rate of 50 ng/kg/min. The format is functional, Canis lupus familiaris. The method, boiled down: as §2
The test system of assay [6] is Canis familiaris. The assay is described as follows: Percent change in heart rate produced by the compound on dogs by intravenous infusion rate of 50 ng/kg/min. The format is functional, Canis lupus familiaris. The procedure, abridged:
as §2

The subject of assay [7] is Canis familiaris. The assay is described as follows: Percent change in coronary resistance produced by the compound on dogs by intravenous infusion rate of 50 ng/kg/min. The format is functional, Canis lupus familiaris. The method, boiled down:
as §2

Another assay is filed under the species Homo sapiens. The assay is described as follows: Inhibitory concentration of compound in human platelet rich plasma against 2 umol of ADP-induced aggregation. The format is functional.
Assay [8] relates to Canis familiaris. The assay is described as follows: Percent change in blood pressure produced by the compound on dogs by intravenous infusion rate of 1000 ng/kg/min. It counts as functional, Canis lupus familiaris. The method, boiled down: as §2
In assay [9] the test system is Canis familiaris. The assay is described as follows: Percent change in blood pressure produced by the compound on dogs by intravenous infusion rate of 500 ng/kg/min. The format is functional, Canis lupus familiaris. The method, boiled down:
as §2

The subject of assay [10] is Canis familiaris. The assay is described as follows: Percent change in blood pressure produced by the compound on dogs by intravenous infusion rate of 5000 ng/kg/min. It counts as functional, Canis lupus familiaris. The method, boiled down:
as §2

The subject of assay [11] is Canis familiaris. The assay is described as follows: Percent change in cardiac out put produced by the compound on dogs by intravenous infusion rate of 1000 ng/kg/min. It counts as functional, Canis lupus familiaris, Heart. The procedure, abridged:
as §2

The subject of assay [12] is Canis familiaris. The assay is described as follows: Percent change in cardiac out put produced by the compound on dogs by intravenous infusion rate of 500 ng/kg/min. It counts as functional, Canis lupus familiaris, Heart. The procedure, abridged: as §2
Assay [13] concerns Canis familiaris. The assay is described as follows: Percent change in total peripheral resistance produced by the compound on dogs by intravenous infusion rate of 500 ng/kg/min. It counts as functional, Canis lupus familiaris. The method, boiled down: as §2
Assay [14] relates to Canis familiaris. The assay is described as follows: Percent change in total peripheral resistance produced by the compound on dogs by intravenous infusion rate of 5000 ng/kg/min. It counts as functional, Canis lupus familiaris. The method, boiled down: as §2
The test system of assay [15] is Canis familiaris. The assay is described as follows: Percent change in coronary resistance produced by the compound on dogs by intravenous infusion rate of 5000 ng/kg/min. The format is functional, Canis lupus familiaris. The method, boiled down: as §2
Assay [16] relates to Canis familiaris. The assay is described as follows: Percent change in heart rate produced by the compound on dogs by intravenous infusion rate of 1000 ng/kg/min. The format is functional, Canis lupus familiaris. The procedure, abridged: as §2
Assay [17] relates to Canis familiaris. The assay is described as follows: Percent change in heart rate produced by the compound on dogs by intravenous infusion rate of 500 ng/kg/min. The format is functional, Canis lupus familiaris. The method, boiled down: as §2
The subject of assay [18] is Canis familiaris. The assay is described as follows: Percent change in heart rate produced by the compound on dogs by intravenous infusion rate of 5000 ng/kg/min. It counts as functional, Canis lupus familiaris. The procedure, abridged: as §2
Assay [19] has as its system Canis familiaris. The assay is described as follows: Percent change in total peripheral resistance produced by the compound on dogs by intravenous infusion rate of 1000 ng/kg/min. It counts as functional, Canis lupus familiaris. The procedure, abridged: as §2
In assay [20] the test system is Canis familiaris. The assay is described as follows: Percent change in cardiac out put produced by the compound on dogs by intravenous infusion rate of 5000 ng/kg/min. It counts as functional, Canis lupus familiaris, Heart. The method, boiled down: as §2
The test system of assay [21] is Canis familiaris. The assay is described as follows: Percent change in coronary resistance produced by the compound on dogs by intravenous infusion rate of 1000 ng/kg/min. The format is functional, Canis lupus familiaris. The procedure, abridged:
as §2

Assay [22] relates to Canis familiaris. The assay is described as follows: Percent change in coronary resistance produced by the compound on dogs by intravenous infusion rate of 500 ng/kg/min. It counts as functional, Canis lupus familiaris. The procedure, abridged: as §2

In general, EC50 refers to the concentration needed to bring the measured effect to its halfway point. Low values mean a more potent agent, high ones a less potent agent. In general, IC50 refers to the concentration needed to halve the response being measured. High values mean weaker potency in that assay, low ones greater potency in that assay.

Chain of Adenylate cyclase type 1 (Homo sapiens) (Q08828 whole entry, looked up): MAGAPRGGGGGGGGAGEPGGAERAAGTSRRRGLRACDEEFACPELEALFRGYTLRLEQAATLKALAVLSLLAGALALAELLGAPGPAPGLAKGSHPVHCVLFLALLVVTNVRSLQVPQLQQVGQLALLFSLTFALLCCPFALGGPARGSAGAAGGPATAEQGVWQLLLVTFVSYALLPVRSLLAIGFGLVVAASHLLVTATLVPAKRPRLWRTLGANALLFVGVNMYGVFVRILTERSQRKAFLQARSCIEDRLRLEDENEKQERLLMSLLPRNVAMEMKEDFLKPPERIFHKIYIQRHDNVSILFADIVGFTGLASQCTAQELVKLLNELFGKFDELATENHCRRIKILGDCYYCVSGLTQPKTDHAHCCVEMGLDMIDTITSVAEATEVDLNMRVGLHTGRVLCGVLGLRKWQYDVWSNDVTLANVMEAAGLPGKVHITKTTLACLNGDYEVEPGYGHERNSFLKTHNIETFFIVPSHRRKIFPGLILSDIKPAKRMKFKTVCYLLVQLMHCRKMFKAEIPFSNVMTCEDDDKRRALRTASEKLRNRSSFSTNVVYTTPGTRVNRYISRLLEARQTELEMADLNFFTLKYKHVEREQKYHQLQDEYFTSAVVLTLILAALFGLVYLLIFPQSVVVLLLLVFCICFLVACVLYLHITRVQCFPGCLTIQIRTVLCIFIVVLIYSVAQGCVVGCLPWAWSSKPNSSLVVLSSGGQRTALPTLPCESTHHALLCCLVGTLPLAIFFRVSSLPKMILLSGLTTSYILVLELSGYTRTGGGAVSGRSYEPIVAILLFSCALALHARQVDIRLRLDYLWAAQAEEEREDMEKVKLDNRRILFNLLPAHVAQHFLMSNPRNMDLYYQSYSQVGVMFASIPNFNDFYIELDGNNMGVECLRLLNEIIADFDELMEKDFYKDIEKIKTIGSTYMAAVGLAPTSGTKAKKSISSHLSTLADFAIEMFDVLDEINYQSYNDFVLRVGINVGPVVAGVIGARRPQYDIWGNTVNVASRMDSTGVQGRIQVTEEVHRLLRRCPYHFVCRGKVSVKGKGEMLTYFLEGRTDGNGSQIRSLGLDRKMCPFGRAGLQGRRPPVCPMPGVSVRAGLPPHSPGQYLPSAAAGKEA

`CCCCC[C@H](O)/C=C/[C@@H]1[C@H]2C/C(=C/CCCC(=O)[O-])O[C@H]2C[C@H]1O.[Na+]` [EPOPROSTENOL SODIUM]: the Activity amounted to 1740% in [1] and 374% in assay [2]. This compound also returned a concentration for a half-maximal effect (EC50) in the assay listed under Bos taurus of 43 nM. Besides, the Hemodynamic change in the assay with Canis familiaris [3] is on record as -13.6%; in the assay on Canis familiaris [4], -5.6%; with Canis familiaris [5], -11.5%; in the assay on Canis familiaris [6], 3.6%; in the assay on Canis familiaris [7], -2.8%. The same compound yielded a half-maximal inhibitory concentration (IC50) in the assay listed under Homo sapiens of 1 ng/mL.

With `CCCCC[C@H](O)/C=C/[C@H]1[C@H](O)CC2O/C(=C\CCCC(=O)[O-])C(=O)[C@@H]21.[Na+]` (stereo partly drawn), the results for the Activity in assay [1] and in [2] were 825% and 239%, respectively. For the same compound, a half-maximal effect in the assay listed under Bos taurus (EC50) was put at 402 nM. Besides, the Hemodynamic change with Canis familiaris [8] is reported as -13.3%; in the assay on Canis familiaris [9] it was -8.1%; with Canis familiaris [10], -49%; in the assay on Canis familiaris [11], -3.9%; with Canis familiaris [12] it was -1.6%; in the assay on Canis familiaris [13], -8.3%. Further, the Hemodynamic change in the assay with Canis familiaris [14] was -40.7%; in the assay with Canis familiaris [15] it was -28.8%; in the assay on Canis familiaris [16] it was -2%; in the assay on Canis familiaris [17], 0%; with Canis familiaris [18] it was -13.8%; in the assay with Canis familiaris [19], -13.3%. Moreover, the Hemodynamic change is reported as -22.3% in the assay with Canis familiaris [20], -6.1% in the assay with Canis familiaris [21] and -2.2% with Canis familiaris [22].

In the assay listed under Homo sapiens, `CCCCC[C@H](O)/C=C/[C@@H]1[C@H]2C(=O)/C(=C/CCCC(=O)[O-])O[C@H]2C[C@H]1O.[Na+]` registered a half-inhibitory concentration (IC50) of 15 ng/mL.

For the origin of these results see ChEMBL document CHEMBL1121996, “A new stable prostacyclin mimic, 7-oxoprostaglandin I2” (J Med Chem, 1982).
